Results taken from the RNAGym collection of RNA variant scans (doi:10.1126/science.aae0568).
This sample holds only a part of the variants without activity.

B1: tRNA (parent)
chain: GUUCCGUUGGCGUAAUGGUAACGCGUCUCCCUCCUAAGGAGAAGACUGCGGGUUCGAGUCCCGUACGGAACG

Variants of: B1
Assay: yeast fitness relative to wild type (ratio to wild type); higher = fitter; tRNA-Arg(CCU), competitive growth, 37 C, YPD
Procedure, shortened: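 The tRNA-Arg(CCU) gene variants were made by chemical synthesis with a 3% per-site mutation rate at 69 sites and inserted at the native genomic locus of Saccharomyces cerevisiae. After pooling, the strains were competed in YPD at 37°C for 24 hours in six parallel replicates. Gene amplicons from the start population and each end population were read by 100-nucleotide paired-end sequencing, and Darwinian fitness relative to wild type was taken from genotype frequency changes. Genotypes needed ≥ 100 starting reads, and estimates < 0.5 were set to 0.5.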

Row | Variant | yeast fitness
1 | G44C A70G | 0.954
2 | A45C C55G C61U | ≤ 0.5
3 | G44C U47C | 0.822
4 | A45C C49U | 0.978
5 | A45C C49G | 0.721
6 | A45C C49A | 0.603
7 | G44C C62A C66U | ≤ 0.5
8 | G44A G52A C61A | 0.565
9 | G44C G51A G58C U59A | ≤ 0.5
10 | G44C C55G A65G | 0.555
11 | A45C C49A U54C | ≤ 0.5
12 | G44C C62G G68A | ≤ 0.5
13 | G44A C55A | 0.658
14 | G44A C55U | 0.776
15 | G44C C61U | 0.718
16 | G44C C61G | 0.586
17 | G44A C46U G58C | 1.08
18 | G44C G50C A57G A69U | ≤ 0.5
19 | G44A G58U A69C | ≤ 0.5
20 | A43U U47G U53G | 0.519
21 | A43U G52A A69U | ≤ 0.5
22 | G44A C62G | 0.668
23 | G44A C62U | 0.874
24 | G44C C55A | 0.548

Row | Variant | yeast fitness
25 | G44C C55G | 0.596
26 | G44A G50C | 0.623
27 | G44A G50A | 0.891
28 | G44C C62U G63A | ≤ 0.5
29 | G44C C62U A69C | 0.696
30 | G44C U59C | 0.791
31 | G44C U59A | 0.581
32 | G44A A45C C49G | 0.983
33 | G44C U54C | 0.977
34 | G44C U54A | 0.667
35 | G44A A57C | 0.654
36 | G44C G56A | 0.795
37 | A45C C55A | 0.562
38 | A43U G56A | 0.96
39 | G44A C46G G50C U53A | ≤ 0.5
40 | G44C C46A | 1.01
41 | G44C A57C | 0.568
42 | G44C A57G | 0.895
43 | G44A C60U | 0.798
44 | G44A C60A | 0.585
45 | A45C A57G | 0.858
46 | A45C C60U | 0.752
47 | G44A G68C | 0.764
48 | G44A G68U | 0.696

Row | Variant | yeast fitness
49 | A45C C49U A70C | 0.813
50 | A45C C55U A69U | 0.753
51 | G44U A45C G50C | ≤ 0.5
52 | G44C G50C G52A U54G C61G | ≤ 0.5
53 | A45C A65U | 0.833
54 | A45C A65G | 0.993
55 | G44A C49U A69C | 0.752
56 | G44A A70G | 0.919
57 | G44A A70U | 1.03
58 | G44A A70C | 0.837
59 | G44A G52C | 0.504
60 | G44A G52A | 0.827
61 | A43U U54A A70G | ≤ 0.5
62 | G44A C55A A69C | ≤ 0.5
63 | G44A A45U C62G | ≤ 0.5
64 | G44C C49A | 0.625
65 | G44C C49G | 0.741
66 | G44C C49U | 0.783
67 | A45C C46U U64C | 0.79
68 | A43U U53A A69C | 0.614
69 | A43U U47C | 0.899
70 | G44A U47G C49G U54G | ≤ 0.5
71 | G44C G52A C62G A69G | ≤ 0.5
72 | G44U A45U G63C | ≤ 0.5

Row | Variant | yeast fitness
73 | A45C C49A A65U | ≤ 0.5
74 | G44A A45C C49G A69C | 0.698
75 | A43U U47C C55A A65U A70G | ≤ 0.5
76 | A45C C46G | 1.01
77 | A45C C46A | 0.991
78 | G44A C46U | 0.981
79 | G44A G48A | 0.96
80 | A43U G50C C60A | ≤ 0.5
81 | A45C C61G | 0.591
82 | A43U G52C C62A | ≤ 0.5
83 | G44C C62G | 0.644
84 | G44C C62A | 0.738
85 | G44A C60U G67C | 0.545
86 | G44C G52A U59C U64G | 0.553
87 | A43U G50A G68A | ≤ 0.5
88 | G44U C55G | ≤ 0.5
89 | A45C A57G A70C | 0.764
90 | G44C G67U | 0.855
91 | G44C G67A | 0.722
92 | A43U G67A A69U | 0.548
93 | A43U U59A C61A | 0.629
94 | G44C C55G A69U | 0.746
95 | A43U G48C C60G G63A | ≤ 0.5
96 | G44A G67A A70G | 0.688

Row | Variant | yeast fitness
97 | G44C C46G A57C | ≤ 0.5
98 | A45C C46U C55U C62U | ≤ 0.5
99 | G44C G68C | 0.81
100 | G44C G68U | 0.661
101 | G44A U64C | 0.935
102 | G44C U64G | 0.653
103 | G44C U64C | 0.858
104 | A43U G48C C60G | ≤ 0.5
105 | G44A G56A | 1.05
106 | G44A C60G U64C | ≤ 0.5
107 | G44A C61U | 1.04
108 | G44U C49G | 0.654
109 | A45C A69C | 0.744
110 | A45C A69G | 1.06
111 | G44A G67C | 0.71
112 | G44A G67A | 0.887
113 | A43U U64G | 0.7
114 | G44A U54C C61U A69C | 0.627
115 | A45C C49U C55U | 0.596
116 | A45C C55U G67C | ≤ 0.5
117 | G44C A57U U64A G68C | ≤ 0.5
118 | A43U U59G | 0.81
119 | G44C G48A G51A | 0.985
120 | G44A G56C A57U | 0.596

Row | Variant | yeast fitness
121 | A45C A57C G68C | 0.517
122 | G44A U59C | 0.799
123 | G44A U59A | 0.601
124 | G44A U54A | 0.61
125 | G44C C61A C62U C66U | ≤ 0.5
126 | G44C G50A G67C | 0.604
127 | A43U U64G G67A | ≤ 0.5
128 | A45C | 0.987
129 | G44C A45G G56A | 1.01
130 | A45C C46A C49G | 0.722
131 | A43U U54A A57C | 0.533
132 | A43U G58U | 0.694
133 | A45C A70G | 0.957
134 | G44C A45U | 0.905
135 | G44C A45C | 0.97
136 | G44A G63A G67C | ≤ 0.5
137 | A45C C46G G56C | 0.563
138 | G44A A45C U53A C55A U59C C62U | ≤ 0.5
139 | G44C C46A G56C | 0.543
140 | G44C G50A | 0.861
141 | G44C U53C | 0.797
142 | A43U G56A G63A | 0.773
143 | G44C G52C C66G | ≤ 0.5
144 | G44A C46A G52A C66U | 0.62

Row | Variant | yeast fitness
145 | G44A A45C G51A | ≤ 0.5
146 | A45C C55U G56A | 0.539
147 | G44A A69C | 0.988
148 | G44C G63A | 0.83
149 | A43U G50A | 0.796
150 | A43U G50C | 0.812
151 | G44A C66U | 0.86
152 | G44C C46G C55U G63A | ≤ 0.5
153 | A43U G63C | 0.589
154 | G44A C46U A70C | 0.809
155 | G44A U54A A70U | 0.549
156 | G44A C49U | 1.04
157 | G44A C49A | 0.635
158 | G44C C49U U59G | ≤ 0.5
159 | G44A C55G G63C | ≤ 0.5
160 | A45C C46U G67C | 0.584
161 | G44A A65G | 1
162 | G44C A45G A70G | 0.695
163 | A45C C55U G68C | 0.626
164 | G44C A65G | 1.06
165 | G44C A65C | 0.742
166 | G44C C66A | 0.688
167 | G44C C46A A69U | 0.726
